Several values for one entry are separate records, joined by “and”; a condition that tells them apart may be missing. Equal entries are not always repeated.
Assays:
Assay type in all cases: in vivo, Swiss albino mice
[1] = system: spatial memory of scopolamine-treated AD mice; assay: Morris water-maze test in scopolamine-treated mice; conditions: for spatial memory (probe test, fifth day): after platform removal, vs scopolamine group; for number of entries in the arm: intranasal 0.5 mg/kg bw; for time to find the hidden acrylic platform: intranasal 0.5 mg/kg bw (EGCG-AA-TRANS 0.25 mg/kg bw each)
Procedure, shortened: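 Mice (30 ± 5 g; n = 5/group) were dosed intranasally for 6 days with free or transferosome-loaded test compound at 0.5 mg/kg bw, or 0.25 mg/kg bw of each in the combination. On day 7, scopolamine 0.5 mg/kg bw was given 30 min before trials. Pool 160 cm wide, water 26 cm deep, 22 ± 1 °C; run over 5 days. Quadrant time, arm entries and platform latency recorded; one-way ANOVA with Newman–Keuls.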

NO levels = assay: NO; conditions: hippocampus tissue homogenate
Procedure, shortened: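 Hippocampus came from mice dosed intranasally for 6 days and challenged with scopolamine (n = 5). Tissue was homogenised in KCl buffer pH 8.0 with protease and phosphatase inhibitors, then spun at 10,000 g for 25 min at 4 °C. The 10% homogenate was mixed with ammonium chloride and Griess reagent, held 37 °C for 90 min, read at 540 nm. Sodium nitrite standards […]; nitrite in μM/mL; one-way ANOVA with Newman–Keuls.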

[2] = Organ distribution and brain pharmacokinetic study; conditions: brain
[3] = Swiss albino, mouse, inhaled or intranasal, 0.5 mg/kg

Row | Molecule | spatial memory (probe test, fifth day) [1] | number of entries in the arm [1] | time to find the hidden acrylic platform [1] [s] | NO levels (NO levels) | AUC(0-t) [2, 3] [ng·h/mL] | Cmax [2, 3] [ng/mL] | MRT last [2, 3] [h] | Tmax [2, 3] [h] | Cmax ([2]; mice) [ng/mL] | MRT0–24 ([2]; mice) | Tmax ([2]; mice) [h]
1 | O=C1O[C@H]([C@@H](O)CO)C(O)=C1O [AA, ascorbic acid] | improved spatial memory | 15 times | 38 | significant decrease in NO levels | 1061 ± 0.654 | 855.03 ± 0.654 | 1.98 ± 0.121 | 2.12 ± 0.871 | – | – | –
2 | CN1[C@@H]2C[C@@H](OC(=O)[C@H](CO)c3ccccc3)C[C@H]1[C@@H]1O[C@@H]12 [scopolamine, Scopolamine] | significantly reduced their spatial memory | about 12 times | 84 | significantly higher | – | – | – | – | – | – | –
3 | Epigallocatechin-3-gallate [EGCG] | improved spatial memory | 14 times | 42 | significant decrease in NO levels | – | – | – | – | 0.78607 ± 0.000784 | 1.4 ± 0.985 h and 1.412 ± 0.985 h | 1.101 ± 2.871

From article PMC11339821 (ACS Omega, 2024)
